# Test results taken from ChEMBL document CHEMBL1153176, “2,6-Dithienyl-4-furyl pyridines: Synthesis, topoisomerase I and II inhibition, cytotoxicity, structure-activity relationship, and docking study” (Bioorg Med Chem Lett, 2010).
# Counter-ions that a name gives are not always drawn.
# Assays:
# [1] = species: Bos taurus; assay: Inhibition of calf thymus topoisomerase 1-mediated relaxation of supercoiled pBR322 DNA at 20 uM after 30 mins by agarose gel electrophoresis
# Outline: (§1)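 Compound at 20 or 100 μM, 37 °C for 30 min. Stopped with SDS/dye mix, run on 1% agarose in TBE for 10 h, stained with ethidium bromide (0.5 μg/mL).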
# [2] = target: DNA topoisomerase 2-alpha (Homo sapiens) (UniProt P11388); assay: Inhibition of human topoisomerase 2 alpha-mediated relaxation of supercoiled pBR322 DNA at 20 uM after 30 mins by agarose gel electrophoresis
# Outline: (§2)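 Human topo II (0.3 U) with 0.2 μg pBR322 in 50 mM Tris–HCl pH 8.0, 120 mM KCl, 10 mM MgCl2, 0.5 mM ATP, 0.5 mM DTT and BSA. Compound at 20 or 100 μM, 37 °C for 30 min. Stopped with 0.77% SDS/77 mM EDTA, run on 1% agarose at 1.5 V/cm for 10 h in TBE, stained with ethidium bromide.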
# [3] = target: DNA topoisomerase 2-alpha (Homo sapiens) (UniProt P11388); assay: Inhibition of human topoisomerase 2 alpha-mediated relaxation of supercoiled pBR322 DNA at 100 uM after 30 mins by agarose gel electrophoresis; outline: as §2
# [4] = species: Bos taurus; assay: Inhibition of calf thymus topoisomerase 1-mediated relaxation of supercoiled pBR322 DNA at 100 uM after 30 mins by agarose gel electrophoresis; outline: as §1
# [5] = tested on: HeLa; assay: Cytotoxicity against human HeLa cells after 3 days; assay type: functional, cell-based; conditions: 72 h
# Outline: (§3)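 Cells seeded at 2–4 × 10⁴ per well and held overnight at 37 °C, 5% CO₂ in medium with 10% FBS. On day 1 the medium was replaced with medium holding graded compound concentrations. Absorbance read at 450 nm. IC50 from a four-parameter logistic fit of the 450 nm readings.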
# [6] = tested on: DU-145; assay: Cytotoxicity against human DU145 cells after 3 days; assay type: functional, cell-based; conditions: DU-145, 72 h; outline: as §3
# [7] = tested on: HCT-116; assay: Cytotoxicity against human HCT116 cells after 3 days; assay type: functional, cell-based; conditions: HCT-116, 72 h; outline: as §3
# [8] = tested on: MCF7; assay: Cytotoxicity against human MCF7 cells after 3 days; assay type: functional, cell-based; conditions: MCF7, 72 h; outline: as §3
# [9] = tested on: MDA-MB-231; assay: Cytotoxicity against human MDA-MB-231 cells after 3 days; assay type: functional, cell-based; conditions: MDA-MB-231, 72 h; outline: as §3
# Sequence of DNA topoisomerase 2-alpha (Homo sapiens) (P11388 whole entry): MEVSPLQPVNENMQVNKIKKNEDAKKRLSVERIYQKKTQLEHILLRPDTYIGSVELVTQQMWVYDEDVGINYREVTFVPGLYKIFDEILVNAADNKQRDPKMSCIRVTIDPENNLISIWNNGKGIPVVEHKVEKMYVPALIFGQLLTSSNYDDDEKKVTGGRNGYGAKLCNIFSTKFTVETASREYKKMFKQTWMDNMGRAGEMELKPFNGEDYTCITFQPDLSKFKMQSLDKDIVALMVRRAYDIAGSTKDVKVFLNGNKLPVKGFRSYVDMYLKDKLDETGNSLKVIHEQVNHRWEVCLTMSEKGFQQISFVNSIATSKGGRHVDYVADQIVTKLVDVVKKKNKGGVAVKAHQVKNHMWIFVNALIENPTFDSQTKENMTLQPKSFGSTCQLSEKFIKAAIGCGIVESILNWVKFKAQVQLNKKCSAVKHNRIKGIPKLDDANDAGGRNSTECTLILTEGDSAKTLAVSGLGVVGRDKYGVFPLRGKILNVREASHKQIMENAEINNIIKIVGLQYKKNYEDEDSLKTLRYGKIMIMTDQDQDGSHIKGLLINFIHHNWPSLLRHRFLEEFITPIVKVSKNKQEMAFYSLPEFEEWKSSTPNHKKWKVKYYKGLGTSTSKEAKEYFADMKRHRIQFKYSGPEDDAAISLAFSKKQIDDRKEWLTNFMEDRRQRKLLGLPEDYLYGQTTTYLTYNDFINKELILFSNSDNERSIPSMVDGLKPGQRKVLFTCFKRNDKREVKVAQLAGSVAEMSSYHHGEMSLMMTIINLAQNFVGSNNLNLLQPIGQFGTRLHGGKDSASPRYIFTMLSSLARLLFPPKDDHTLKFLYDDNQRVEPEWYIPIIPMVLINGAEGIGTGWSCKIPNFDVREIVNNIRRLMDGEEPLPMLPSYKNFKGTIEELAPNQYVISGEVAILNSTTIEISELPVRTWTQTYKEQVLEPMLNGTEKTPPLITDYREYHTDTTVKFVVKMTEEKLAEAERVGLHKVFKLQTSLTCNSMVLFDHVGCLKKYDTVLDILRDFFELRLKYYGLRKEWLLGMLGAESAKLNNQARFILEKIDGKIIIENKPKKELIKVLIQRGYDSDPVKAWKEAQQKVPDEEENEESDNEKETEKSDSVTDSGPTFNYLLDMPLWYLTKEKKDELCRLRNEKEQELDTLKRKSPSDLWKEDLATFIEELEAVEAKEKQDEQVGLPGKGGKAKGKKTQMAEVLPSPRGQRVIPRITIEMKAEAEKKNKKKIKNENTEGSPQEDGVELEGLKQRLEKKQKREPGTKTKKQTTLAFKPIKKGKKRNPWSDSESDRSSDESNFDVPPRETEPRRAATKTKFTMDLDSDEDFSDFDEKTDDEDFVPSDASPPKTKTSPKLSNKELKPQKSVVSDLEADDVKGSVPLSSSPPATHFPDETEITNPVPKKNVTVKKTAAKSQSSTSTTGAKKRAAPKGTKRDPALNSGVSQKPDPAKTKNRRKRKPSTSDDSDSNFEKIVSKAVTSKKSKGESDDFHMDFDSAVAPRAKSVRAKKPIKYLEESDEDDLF
SMILES,inhibition [1] [%],inhibition [2] [%],inhibition [3] [%],inhibition [4] [%],IC50 [5] [µM],IC50 [6] [µM],IC50 [7] [µM],IC50 [8] [µM],IC50 [9] [µM]
Cc1ccsc1-c1cc(-c2ccoc2)cc(-c2ccsc2)n1,0,0,0,13,–,–,–,–,–
Cc1ccsc1-c1cc(-c2ccoc2)cc(-c2cccs2)n1,3,7,3,9,–,–,–,–,–
Clc1ccc(-c2cc(-c3ccsc3)nc(-c3cccs3)c2)o1,12,7,55,50,43.7,> 100,> 100,> 100,26.8
Cc1ccc(-c2cc(-c3ccsc3)nc(-c3sccc3C)c2)o1,0,0,0,0,–,–,–,–,–
c1coc(-c2cc(-c3ccsc3)nc(-c3cccs3)c2)c1,5,0,34,12,–,–,–,–,–
Cc1ccc(-c2cc(-c3cccs3)nc(-c3cc(C)sc3C)c2)o1,0,0,0,5,–,–,–,–,–
Cc1ccc(-c2cc(-c3cccs3)nc(-c3sccc3C)c2)o1,0,15,25,0,–,–,–,–,–
c1coc(-c2cc(-c3ccsc3)nc(-c3ccsc3)c2)c1,0,0,32,0,–,–,–,–,–
COc1cccc2c1C(=O)c1c(O)c3c(c(O)c1C2=O)C[C@@](O)(C(=O)CO)C[C@@H]3O[C@H]1C[C@H](N)[C@H](O)[C@H](C)O1 [DOXORUBICIN HYDROCHLORIDE],–,–,–,–,1.6,1.3,–,–,1.16
COc1cc([C@@H]2c3cc4c(cc3[C@@H](O[C@@H]3O[C@@H]5CO[C@@H](C)O[C@H]5[C@H](O)[C@H]3O)[C@H]3COC(=O)[C@H]23)OCO4)cc(OC)c1O [ETOPOSIDE],–,36,73,–,8.43,21.1,17.9,18,16.9
Cc1ccc(-c2cc(-c3cccs3)nc(-c3cccs3)c2)o1,0,0,8,3,–,–,–,–,–
Cc1ccc(-c2cc(-c3ccsc3)nc(-c3cccs3)c2)o1,0,0,2,0,–,–,–,–,–
c1cc(-c2cc(-c3ccsc3)nc(-c3ccsc3)c2)co1,0,4,12,0,–,–,–,–,–
Cc1ccsc1-c1cc(-c2ccoc2)cc(-c2sccc2C)n1,15,0,0,30,–,–,–,–,–
Clc1ccc(-c2cc(-c3ccsc3)nc(-c3ccsc3)c2)o1,0,0,8,14,–,–,–,–,–
Cc1ccc(-c2cc(-c3ccsc3)nc(-c3ccsc3)c2)o1,0,0,5,0,–,–,–,–,–
Cc1ccsc1-c1cc(-c2ccco2)cc(-c2ccsc2)n1,9,11,58,52,19.2,> 100,51.1,> 100,41.8
Cc1ccsc1-c1cc(-c2ccco2)cc(-c2cccs2)n1,12,9,28,51,17.9,> 100,56.4,> 100,59.6
c1csc(-c2cc(-c3ccoc3)cc(-c3ccsc3)n2)c1,0,1,18,0,–,–,–,–,–
Clc1ccc(-c2cc(-c3cccs3)nc(-c3cccs3)c2)o1,12,0,35,42,55.2,88.1,95.5,> 100,54.8
Cc1ccsc1-c1cc(-c2ccco2)cc(-c2sccc2C)n1,88,14,23,92,35.8,98.2,> 100,> 100,38.3
Cc1ccc(-c2cc(-c3ccsc3)nc(-c3cc(C)sc3C)c2)o1,0,0,7,0,–,–,–,–,–
CC[C@@]1(O)C(=O)OCc2c1cc1n(c2=O)Cc2cc3ccccc3nc2-1 [CAMPTOTHECIN],41,–,–,54,1.85,1.46,2.77,7.42,1.1
c1csc(-c2cc(-c3ccoc3)cc(-c3cccs3)n2)c1,0,15,70,0,8.62,> 100,50.6,> 100,23.6
